≈ marks a conversion by molar mass, not a printed value. Calls of active or inactive are those of the source. The calls are words filed in the database; no cut-off is given here.
Assays:
CCRF-CEM = experiment: Antiproliferative activity against human CEM cells after 72 hrs; type: cell-based
In short: (§1)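 Cells in growth medium grown with variable compound concentrations at 37 °C in humidified CO2-controlled atmosphere; incubation 48 h for L1210 and FM3A, 72 h for CEM, 96 h for HeLa. Cell number counted by Coulter counter; IC50 = concentration inhibiting proliferation by 50%.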

FM3A = experiment: Antiproliferative activity against mouse FM3A cells after 48 hrs; type: functional, cell-based; in short: as §1
HeLa = experiment: Antiproliferative activity against human HeLa cells after 96 hrs; type: functional, cell-based; in short: as §1
L1210 = experiment: Antiproliferative activity against mouse L1210 cells after 48 hrs; type: functional, cell-based; details: L1210, 48 h; in short: as §1
[1] = target: Casein kinase II subunit alpha' (Homo sapiens) (UniProt P19784); experiment: Inhibition of CSNK2A2 at 10 uM after 1 hr by competitive binding assay
In short: (§2)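 Single-dose competitive binding at 10 μM against immobilized ATP-site ligands (DiscoveRx): phage-tagged or HEK-293-expressed DNA-tagged kinase with ligand-loaded streptavidin magnetic beads in 20% SeaBlock, 0.17× PBS, 0.05% Tween 20, 6 mM DTT, 1 h room temperature with shaking. Beads washed, eluted with 0.5 μM free ligand for 30 min; bound kinase quantified by qPCR as % binding inhibition.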

[2] = target: Inhibitor of nuclear factor kappa-B kinase subunit alpha (Homo sapiens) (UniProt O15111); experiment: Inhibition of IKKalpha at 10 uM after 1 hr by competitive binding assay; in short: as §2
[3] = target: Serine/threonine-protein kinase PAK 3 (Homo sapiens) (UniProt O75914); experiment: Inhibition of PAK3 at 10 uM after 1 hr by competitive binding assay; in short: as §2
[4] = target: Non-receptor tyrosine-protein kinase TYK2 (Homo sapiens) (UniProt P29597); experiment: Inhibition of TYK2 at 10 uM after 1 hr by competitive binding assay; in short: as §2
[5] = target: T1, Bone morphogenetic protein receptor type-1B (Homo sapiens, UniProt O00238); experiment: Inhibition of BMPR1B at 10 uM after 1 hr by competitive binding assay; in short: as §2
[6] = target: Tyrosine-protein kinase BTK (Homo sapiens) (UniProt Q06187); experiment: Inhibition of BTK at 10 uM after 1 hr by competitive binding assay; in short: as §2
[7] = target: Receptor-type tyrosine-protein kinase FLT3 (Homo sapiens) (UniProt P36888); experiment: Inhibition of FLT-3 kinase at 10 uM after 1 hr by competitive binding assay; in short: as §2
[8] = target: MAP/microtubule affinity-regulating kinase 3 (Homo sapiens) (UniProt P27448); experiment: Inhibition of MARK3 at 10 uM after 1 hr by competitive binding assay
[9] = target: Ribosomal protein S6 kinase alpha-1 (Homo sapiens) (UniProt Q15418); experiment: Inhibition of RPS6KA1 kinase at 10 uM after 1 hr by competitive binding assay; in short: as §2
[10] = target: Casein kinase I isoform gamma-2 (Homo sapiens) (UniProt P78368); experiment: Inhibition of CSNK1G2 at 10 uM after 1 hr by competitive binding assay; in short: as §2
[11] = target: T1, Bone morphogenetic protein receptor type-1B; experiment: Binding affinity to BMPR1B at >30 uM by multi dose competitive binding assay
[12] = Antiproliferative activity against human NCI60 cells; type: functional, cell-based
[13] = target: MAP kinase-interacting serine/threonine-protein kinase 2 (Homo sapiens) (UniProt Q9HBH9); experiment: Inhibition of MKNK2 at 10 uM after 1 hr by competitive binding assay; in short: as §2
[14] = target: Tyrosine-protein kinase ABL1 (Homo sapiens) (UniProt P00519); experiment: Inhibition of ABL1 at 10 uM after 1 hr by competitive binding assay; in short: as §2
[15] = target: Myosin light chain kinase family member 4 (Homo sapiens) (UniProt Q86YV6); experiment: Inhibition of MYLK4 at 10 uM after 1 hr by competitive binding assay; in short: as §2
[16] = target: Receptor tyrosine-protein kinase erbB-2 (Homo sapiens) (UniProt P04626); experiment: Inhibition of ErbB2 at 10 uM after 1 hr by competitive binding assay; in short: as §2
[17] = target: Myosin light chain kinase (Homo sapiens) (UniProt Q32MK0); experiment: Inhibition of MYLK3 at 10 uM after 1 hr by competitive binding assay; in short: as §2
[18] = target: Serine/threonine-protein kinase Nek2 (Homo sapiens) (UniProt P51955); experiment: Inhibition of NEK2 at 10 uM after 1 hr by competitive binding assay; in short: as §2
[19] = target: Serine/threonine-protein kinase DCLK1 (Homo sapiens) (UniProt O15075); experiment: Inhibition of DCLK1 at 10 uM after 1 hr by competitive binding assay; in short: as §2
[20] = target: Tyrosine-protein kinase Tec (Homo sapiens) (UniProt P42680); experiment: Inhibition of TEC at 10 uM after 1 hr by competitive binding assay; in short: as §2
[21] = target: Mitogen-activated protein kinase 11 (Homo sapiens) (UniProt Q15759); experiment: Inhibition of MAPK11 at 10 uM after 1 hr by competitive binding assay; in short: as §2
[22] = target: Tyrosine-protein kinase Blk (Homo sapiens) (UniProt P51451); experiment: Inhibition of Blk at 10 uM after 1 hr by competitive binding assay; in short: as §2
[23] = target: T1, Bone morphogenetic protein receptor type-1B; experiment: Binding affinity to BMPR1B by multi dose competitive binding assay
[24] = target: Epidermal growth factor receptor (Homo sapiens) (UniProt P00533); experiment: Inhibition of EGFR at 10 uM after 1 hr by competitive binding assay; in short: as §2
[25] = target: Homeodomain-interacting protein kinase 1 (Homo sapiens) (UniProt Q86Z02); experiment: Inhibition of HIPK1 at 10 uM after 1 hr by competitive binding assay; in short: as §2
[26] = target: NT-3 growth factor receptor (Homo sapiens) (UniProt Q16288); experiment: Inhibition of NTRK3 at 10 uM after 1 hr by competitive binding assay; in short: as §2
[27] = target: Protein kinase C epsilon type (Homo sapiens) (UniProt Q02156); experiment: Inhibition of PRKCE at 10 uM after 1 hr by competitive binding assay; in short: as §2

SMILES | IC50 (CCRF-CEM) [µg/mL] | IC50 (HeLa) [µg/mL] | IC50 (L1210) [µg/mL] | IC50 (FM3A) [µg/mL] | other results
CCCCCCNC(=O)Nc1ncnc2c1ncn2[C@@H]1O[C@H](COC(=O)NC)[C@@H](O[Si](C)(C)C(C)(C)C)[C@H]1O[Si](C)(C)C(C)(C)C | 175 (≈ 257 µM) | 88 (≈ 129 µM) | > 200 | > 200 | 
CNC(=O)OC[C@H]1O[C@@H](n2cnc3c(NC(=O)NC4CCCCC4)ncnc32)[C@H](O[Si](C)(C)C(C)(C)C)[C@@H]1O[Si](C)(C)C(C)(C)C | 175 (≈ 258 µM) | 69 (≈ 102 µM) | 74 (≈ 109 µM) | > 200 | 
CNC(=O)OC[C@H]1O[C@@H](n2cnc3c(NC(=O)Nc4ccc(OC)cc4)ncnc32)[C@H](O[Si](C)(C)C(C)(C)C)[C@@H]1O[Si](C)(C)C(C)(C)C | > 200 | ≥ 200 | > 200 | > 200 | 
CCOC(=O)C[C@H]1[C@@H](O[Si](C)(C)C(C)(C)C)[C@H](n2cnc3c(NC(=O)Nc4ccccc4)ncnc32)O[C@@H]1CNC(=O)NC |  |  |  |  | inhibition [1]: 31%; inhibition [2]: 37%; inhibition [3]: 33%; inhibition [4]: 31%; inhibition [5]: 47%; inhibition [6]: 35%; inhibition [7]: 31%; inhibition [8]: 34%; inhibition [9]: 40%; inhibition [10]: 38%
CNC(=O)NC[C@H]1O[C@@H](n2cnc3c(NC(=O)Nc4ccc(I)cc4)ncnc32)[C@H](O[Si](C)(C)C(C)(C)C)[C@@H]1O[Si](C)(C)C(C)(C)C | 68 (≈ 85.3 µM) | 18 (≈ 22.6 µM) | 43 (≈ 54 µM) |  | 
CNC(=O)NC[C@H]1O[C@@H](n2cnc3c(NC(=O)Nc4ccc(OC)cc4)ncnc32)[C@H](O[Si](C)(C)C(C)(C)C)[C@@H]1O[Si](C)(C)C(C)(C)C | 5.2 (≈ 7.42 µM) | 2.6 (≈ 3.71 µM) | 3.8 (≈ 5.42 µM) | 5.8 (≈ 8.27 µM) | 
CCCCCCNC(=O)Nc1ncnc2c1ncn2[C@@H]1O[C@H](CNC(=O)NC)[C@@H](O[Si](C)(C)C(C)(C)C)[C@H]1O[Si](C)(C)C(C)(C)C | 68 (≈ 100 µM) | 74 (≈ 109 µM) | 74 (≈ 109 µM) |  | 
CNC(=O)OC[C@H]1O[C@@H](n2cnc3c(NC(=O)Nc4ccc(I)cc4)ncnc32)[C@H](O[Si](C)(C)C(C)(C)C)[C@@H]1O[Si](C)(C)C(C)(C)C | ≥ 200 | 143 (≈ 179 µM) | > 200 | > 200 | 
CNC(=O)NC[C@H]1O[C@@H](n2cnc3c(NC(=O)NC4CCCCC4)ncnc32)[C@H](O[Si](C)(C)C(C)(C)C)[C@@H]1O[Si](C)(C)C(C)(C)C | 5.2 (≈ 7.68 µM) | 11 (≈ 16.2 µM) | 20 (≈ 29.5 µM) | 8.4 (≈ 12.4 µM) | 
CNC(=O)NC[C@H]1O[C@@H](n2cnc3c(NC(=O)Nc4ccc([N+](=O)[O-])cc4)ncnc32)[C@H](O[Si](C)(C)C(C)(C)C)[C@@H]1O[Si](C)(C)C(C)(C)C | > 200 | > 200 | ≥ 200 | > 200 | 
CNC(=O)OC[C@H]1O[C@@H](n2cnc3c(NC(=O)Nc4ccc(Cl)cc4)ncnc32)[C@H](O[Si](C)(C)C(C)(C)C)[C@@H]1O[Si](C)(C)C(C)(C)C | > 200 | > 200 | > 200 | > 200 | 
CNC(=O)NC[C@H]1O[C@@H](n2cnc3c(NC(=O)Nc4ccccc4)ncnc32)[C@H](O)[C@@H]1O |  |  |  |  | inhibition [13]: 37%; inhibition [14]: 30%; inhibition [15]: 38%; inhibition [16]: 35%; inhibition [17]: 43%; inhibition [5]: 45%; inhibition [7]: 33%; inhibition [18]: 33%; inhibition [19]: 41%; inhibition [20]: 37%; inhibition [21]: 37%; inhibition [22]: 32%; Kd [23]: 11.5 µM; inhibition [24]: 31%; inhibition [25]: 30%; inhibition [26]: 40%; inhibition [27]: 38%

Now from value to compound, other results behind:

IC50 (CCRF-CEM) [µg/mL] | IC50 (HeLa) [µg/mL] | IC50 (L1210) [µg/mL] | SMILES | IC50 (FM3A) [µg/mL] | other results
4.4 (≈ 6.91 µM) | 3.3 (≈ 5.18 µM) | 3.9 (≈ 6.12 µM) | CCCNC(=O)Nc1ncnc2c1ncn2[C@@H]1O[C@H](CNC(=O)NC)[C@@H](O[Si](C)(C)C(C)(C)C)[C@H]1O[Si](C)(C)C(C)(C)C | 4.7 (≈ 7.38 µM) | 
182 (≈ 228 µM) | 21 (≈ 26.4 µM) | 38 (≈ 47.7 µM) | CNC(=O)NC[C@H]1O[C@@H](n2cnc3c(NC(=O)Nc4cccc(I)c4)ncnc32)[C@H](O[Si](C)(C)C(C)(C)C)[C@@H]1O[Si](C)(C)C(C)(C)C |  | 
14 (≈ 19.8 µM) | 3.4 (≈ 4.82 µM) | 5.6 (≈ 7.94 µM) | CNC(=O)NC[C@H]1O[C@@H](n2cnc3c(NC(=O)Nc4ccc(Cl)cc4)ncnc32)[C@H](O[Si](C)(C)C(C)(C)C)[C@@H]1O[Si](C)(C)C(C)(C)C | 33 (≈ 46.8 µM) | 
> 200 | > 200 | > 200 | CNC(=O)OC[C@H]1O[C@@H](n2cnc3c(NC(=O)Nc4cccc(I)c4)ncnc32)[C@H](O[Si](C)(C)C(C)(C)C)[C@@H]1O[Si](C)(C)C(C)(C)C | > 200 | 
59 (≈ 92.5 µM) | 55 (≈ 86.2 µM) | 18 (≈ 28.2 µM) | CCCNC(=O)Nc1ncnc2c1ncn2[C@@H]1O[C@H](COC(=O)NC)[C@@H](O[Si](C)(C)C(C)(C)C)[C@H]1O[Si](C)(C)C(C)(C)C | 23 (≈ 36.1 µM) | 
15 (≈ 20.9 µM) | 1.5 (≈ 2.09 µM) | 7.7 (≈ 10.7 µM) | CNC(=O)OC[C@H]1O[C@@H](n2cnc3c(NC(=O)Nc4ccc([N+](=O)[O-])cc4)ncnc32)[C@H](O[Si](C)(C)C(C)(C)C)[C@@H]1O[Si](C)(C)C(C)(C)C | 24 (≈ 33.5 µM) | 
> 200 | ≥ 200 | 160 (≈ 238 µM) | CNC(=O)OC[C@H]1O[C@@H](n2cnc3c(NC(=O)Nc4ccccc4)ncnc32)[C@H](O[Si](C)(C)C(C)(C)C)[C@@H]1O[Si](C)(C)C(C)(C)C | > 200 | 
> 200 | 23 (≈ 33.5 µM) | 101 (≈ 147 µM) | CNC(=O)OC[C@H]1O[C@@H](n2cnc3c(NC(=O)NCc4ccccc4)ncnc32)[C@H](O[Si](C)(C)C(C)(C)C)[C@@H]1O[Si](C)(C)C(C)(C)C | > 200 | 
8.3 (≈ 12.4 µM) | 3.2 (≈ 4.77 µM) | 3.8 (≈ 5.66 µM) | CNC(=O)NC[C@H]1O[C@@H](n2cnc3c(NC(=O)Nc4ccccc4)ncnc32)[C@H](O[Si](C)(C)C(C)(C)C)[C@@H]1O[Si](C)(C)C(C)(C)C | 5.9 (≈ 8.79 µM) | Activity [11]: inactive; IC50 [12]: < 10 µM
8.3 (≈ 12.1 µM) | 3.8 (≈ 5.55 µM) | 4.6 (≈ 6.72 µM) | CNC(=O)NC[C@H]1O[C@@H](n2cnc3c(NC(=O)NCc4ccccc4)ncnc32)[C@H](O[Si](C)(C)C(C)(C)C)[C@@H]1O[Si](C)(C)C(C)(C)C | 9.2 (≈ 13.4 µM) | 
